Assays:
[1] = system: Rattus norvegicus; assay: Acute toxicity in Sprague-Dawley rat assessed as motor impairment at 100 mg/kg, ip after 4 hrs; type: organism-based; set-up: dose 100 mg/kg, route intraperitoneal; conditions: in vivo
Method in brief: (§1)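 Male albino Sprague Dawley rats, two per dose, given test compound i.p. as a suspension in 0.5% methyl cellulose. Behaviour was closely observed and recorded over 4 h to detect acute motor impairment. Values are scored as animals toxic over animals tested at each time point.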

[2] = system: Rattus norvegicus; assay: Acute toxicity in Sprague-Dawley rat assessed as motor impairment at 100 mg/kg, ip after 2 hrs; type: organism-based; set-up: dose 100 mg/kg, route intraperitoneal; conditions: in vivo; method in brief: as §1
[3] = system: Rattus norvegicus; assay: Acute toxicity in Sprague-Dawley rat assessed as motor impairment at 100 mg/kg, ip after 1 hr; type: organism-based; set-up: dose 100 mg/kg, route intraperitoneal; conditions: in vivo; method in brief: as §1
[4] = system: Rattus norvegicus; assay: Acute toxicity in Sprague-Dawley rat assessed as motor impairment at 100 mg/kg, ip after 0.5 hrs; type: organism-based; set-up: dose 100 mg/kg, route intraperitoneal; conditions: in vivo; method in brief: as §1
[5] = system: Rattus norvegicus; assay: Acute toxicity in Sprague-Dawley rat assessed as motor impairment at 100 mg/kg, ip after 0.25 hrs; type: organism-based; set-up: dose 100 mg/kg, route intraperitoneal; conditions: in vivo; method in brief: as §1
[6] = system: Mus musculus; assay: Neurotoxicity in albino CF-1 mouse assessed as motor impairment at 300 mg/kg, ip after 0.5 hrs by rotarod test; type: toxicity, organism-based; set-up: dose 300 mg/kg, route intraperitoneal; conditions: in vivo
Method in brief: (§2)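 Minimal motor impairment in male CF-1 mice by rotorod after i.p. dosing; toxic if animal falls off rotating rod 3 times within 1 min. Screen doses 30, 100, 300 mg/kg; quantitative TD50 (95% confidence interval) determined at time of peak effect.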

[7] = system: Mus musculus; assay: Neurotoxicity in albino CF-1 mouse assessed as motor impairment at 300 mg/kg, ip after 4 hrs by rotarod test; type: toxicity, organism-based; set-up: dose 300 mg/kg, route intraperitoneal; conditions: in vivo; method in brief: as §2
[8] = system: Rattus norvegicus; assay: Toxicity in Sprague-Dawley rat assessed as change in body weight at 600 mg/kg, ip measured after 24 hrs of clonus of one of the fore limbs seizure stage in protected rat; type: organism-based; set-up: dose 600 mg/kg, route intraperitoneal; conditions: in vivo
Method in brief: (§3)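 Male Sprague Dawley rats (150–180 g) dosed i.p. then challenged with pilocarpine; body weight change measured 24 h after first Stage III seizure, split by protected and non-protected rats, given ± S.E.M.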

[9] = system: Rattus norvegicus; assay: Toxicity in Sprague-Dawley rat assessed as change in body weight at 600 mg/kg, ip measured after 24 hrs of clonus of one of the fore limbs seizure stage in non-protected rat; type: organism-based; set-up: dose 600 mg/kg, route intraperitoneal; conditions: in vivo; method in brief: as §3
[10] = Octanol-phosphate buffer partition coefficient, log P of the compound at 5 mg, after 24 hrs by UV spectroscopic analysis; type: physicochemical
Method in brief: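 5 mg compound added to 10 mL octanol plus 10 mL phosphate buffer in stoppered tube, mechanically shaken 24 h at room temperature, then left in separating funnel 6 h to equilibrate.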

[11] = system: Rattus norvegicus; assay: Acute toxicity in Sprague-Dawley rat assessed as motor impairment at 300 mg/kg, ip after 0.25 hrs; type: organism-based; set-up: dose 300 mg/kg, route intraperitoneal; conditions: in vivo; method in brief: as §1
[12] = system: Rattus norvegicus; assay: Acute toxicity in Sprague-Dawley rat assessed as motor impairment at 300 mg/kg, ip after 0.5 hrs; type: organism-based; set-up: dose 300 mg/kg, route intraperitoneal; conditions: in vivo; method in brief: as §1
[13] = system: Rattus norvegicus; assay: Acute toxicity in Sprague-Dawley rat assessed as motor impairment at 300 mg/kg, ip after 1 hr; type: organism-based; set-up: dose 300 mg/kg, route intraperitoneal; conditions: in vivo; method in brief: as §1
[14] = system: Rattus norvegicus; assay: Acute toxicity in Sprague-Dawley rat assessed as motor impairment at 300 mg/kg, ip after 2 hrs; type: organism-based; set-up: dose 300 mg/kg, route intraperitoneal; conditions: in vivo; method in brief: as §1
[15] = system: Rattus norvegicus; assay: Acute toxicity in Sprague-Dawley rat assessed as motor impairment at 300 mg/kg, ip after 4 hrs; type: organism-based; set-up: dose 300 mg/kg, route intraperitoneal; conditions: in vivo; method in brief: as §1
[16] = system: Rattus norvegicus; assay: Acute toxicity in Sprague-Dawley rat assessed as motor impairment at 600 mg/kg, ip after 0.25 hrs; type: organism-based; set-up: dose 600 mg/kg, route intraperitoneal; conditions: in vivo; method in brief: as §1
[17] = system: Rattus norvegicus; assay: Acute toxicity in Sprague-Dawley rat assessed as motor impairment at 600 mg/kg, ip after 0.5 hrs; type: organism-based; set-up: dose 600 mg/kg, route intraperitoneal; conditions: in vivo; method in brief: as §1
[18] = system: Rattus norvegicus; assay: Acute toxicity in Sprague-Dawley rat assessed as motor impairment at 600 mg/kg, ip after 1 hr; type: organism-based; set-up: dose 600 mg/kg, route intraperitoneal; conditions: in vivo; method in brief: as §1
[19] = system: Rattus norvegicus; assay: Acute toxicity in Sprague-Dawley rat assessed as motor impairment at 600 mg/kg, ip after 2 hrs; type: organism-based; set-up: dose 600 mg/kg, route intraperitoneal; conditions: in vivo; method in brief: as §1
[20] = system: Rattus norvegicus; assay: Acute toxicity in Sprague-Dawley rat assessed as motor impairment at 600 mg/kg, ip after 4 hrs; type: organism-based; set-up: dose 600 mg/kg, route intraperitoneal; conditions: in vivo; method in brief: as §1

Compound: O=C1Nc2ccccc2/C1=N/NC(=O)c1ccncc1
- Activity [1]: Non-toxic
- Activity [2]: Non-toxic
- Activity [3]: Non-toxic
- Activity [4]: Non-toxic
- Activity [5]: Non-toxic
- Activity [6]: Non-toxic
- Activity [7]: Non-toxic
- Activity [8]: Non-toxic
- Activity [9]: 20 g
- logP at 24 h [10]: 1.12
- Activity [11]: Non-toxic
- Activity [12]: Non-toxic
- Activity [13]: Non-toxic
- Activity [14]: Non-toxic
- Activity [15]: Non-toxic
- Activity [16]: Non-toxic
- Activity [17]: Non-toxic
- Activity [18]: Non-toxic
- Activity [19]: Non-toxic
- Activity [20]: Non-toxic
